What was measured:
[1] = Cytotoxicity against mouse RAW264.7 cells assessed as viable cells after 24 hrs by MTS assay in presence of LPS; assay type: cell-based; design: concentration or dose not given beside the values; conditions: read-out: Activity
Summary of the method: (§1)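 RAW 264.7 cells treated 24 h with compound (0.31–20.0 µg/mL, DMSO 0.2% v/v final), without LPS or with 1 µg/mL LPS. MTS solution (16.7% in RPMI 1640) added for 10 min; absorbance read at 490 nm.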

[2] = Antioxidant activity assessed as superoxide radical scavenging activity by chemiluminescence assay; assay type: functional
Summary of the method: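 O2•− generated by methylglyoxal plus arginine in PBS pH 7.4, with lucigenin as the CL probe. Ultra-weak photons counted by chemiluminescence analyzer. Trolox positive control; triplicate.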

[3] = Cytotoxicity against mouse RAW264.7 cells assessed as viable cells after 24 hrs by MTS assay; assay type: cell-based; design: concentration or dose not given beside the values; conditions: read-out: Activity; summary of the method: as §1
RAW264.7 [4] = experiment: Antiinflammatory activity in mouse RAW264.7 cells assessed as inhibition of LPS-induced NO production by Griess reagent method; assay type: functional, cell-based
Summary of the method: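 RAW 264.7 cells (1 × 10^5/well) in DMEM with 10% FBS, 5% CO2, 37 °C, pre-incubated overnight. Then 24 h with vehicle or compound (0.31–20.0 µg/mL; DMSO final 0.2% v/v) plus 1 µg/mL E. coli 0127:B8 LPS. Nitrite in supernatant mixed 1:1 with Griess reagent, 5 min, OD 540 nm. IC50 derived; triplicate, mean ± SE.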

[5] = Antioxidant activity assessed as hydroxyl radical scavenging activity by chemiluminescence assay; assay type: functional
Summary of the method: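 •OH generated from EDTA, FeSO4 and 3% H2O2 with indoxyl-b-glucuronide as the CL probe. Ultra-weak photon emission read on a high-sensitivity chemiluminescence analyzer. IC50 is the concentration inhibiting 50% of generated •OH. Trolox as positive control; triplicate.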

RAW264.7 [6] = experiment: Ratio of IC50 for quercetin to IC50 for drug against LPS-induced NO release in mouse RAW264.7 cells by Griess reagent method; assay type: functional
[7] = Antiplatelet aggregatory activity in […] assessed as inhibition of collagen-induced platelet aggregation by aggregometry; assay type: functional; conditions: Homo sapiens, Plasma

| Structure (SMILES) | IC50 [2] [µM] | IC50 (RAW264.7 [4]) [µM] | IC50 [5] [µM] | IC50 [7] [µM] | viability at 24 h [1] [%] | viability at 24 h [3] [%] | Ratio IC50 (RAW264.7 [6]) |
| --- | --- | --- | --- | --- | --- | --- | --- |
| COc1cc(C(=O)C(COC(=O)c2ccc(O)cc2)Oc2c(OC)cc(/C=C/COC(=O)c3ccc(O)cc3)cc2OC)cc(OC)c1O (stereo unspecified) | > 200 | 20 | 27.5 | 67.5 | > 85 | > 85 | 2.7 |
| COc1cc([C@@H](O)[C@H](COC(=O)c2ccc(O)cc2)Oc2c(OC)cc(/C=C/COC(=O)c3ccc(O)cc3)cc2OC)cc(OC)c1O (relative stereo) | > 200 | 11.8 | 12.4 | 26.9 | > 85 | > 85 |  |
| COc1cc(/C=C/COC(=O)c2ccc(O)cc2)ccc1O[C@@H](COC(=O)c1ccc(O)cc1)[C@@H](O)c1cc(OC)c(O)c(OC)c1 (relative stereo) | > 200 | 101 | 19 | > 100 | > 85 | > 85 |  |
| COc1cc([C@H](O)[C@H](COC(=O)c2ccc(O)cc2)Oc2c(OC)cc(/C=C/COC(=O)c3ccc(O)cc3)cc2OC)ccc1O (relative stereo) | > 200 | 52.4 | 20.4 | 55.2 | > 85 | > 85 |  |
| COc1cc(C(=O)C(COC(=O)c2ccc(O)cc2)Oc2c(OC)cc([C@@H](O)[C@H](O)COC(=O)c3ccc(O)cc3)cc2OC)cc(OC)c1O (relative stereo) | 53.8 |  | 6.2 |  |  |  |  |
| O=c1c(O)c(-c2ccc(O)c(O)c2)oc2cc(O)cc(O)c12 [QUERCETIN] |  | 54.3 |  |  |  |  |  |

The next lines start with results.

| IC50 [2] [µM] | IC50 (RAW264.7 [4]) [µM] | IC50 [5] [µM] | IC50 [7] [µM] | Structure (SMILES) | viability at 24 h [1] [%] | viability at 24 h [3] [%] | Ratio IC50 (RAW264.7 [6]) |
| --- | --- | --- | --- | --- | --- | --- | --- |
|  |  |  | 75.4 | CC(=O)Oc1ccccc1C(=O)O [ASPIRIN] |  |  |  |
| > 200 |  | 27.4 | > 100 | CCO[C@@H](c1ccc(O)c(OC)c1)[C@H](CO)Oc1c(OC)cc([C@@H]2CC(=O)c3c(O)cc(O)cc3O2)cc1OC [QUIQUELIGNAN A] |  |  |  |
| > 200 | 36 | 19.9 | 43.3 | CCO[C@@H](c1ccc(O)c(OC)c1)[C@@H](COC(=O)c1ccc(O)cc1)Oc1c(OC)cc([C@@H]2CC(=O)c3c(O)cc(O)cc3O2)cc1OC [QUIQUELIGNAN B] | > 85 | > 85 |  |
| > 200 | 63.4 | 15.3 | 49.4 | CCO[C@H](c1ccc(O)c(OC)c1)[C@@H](CO)Oc1c(OC)cc(-c2cc(=O)c3c(O)cc(O)cc3o2)cc1OC [QUIQUELIGNAN C] | > 85 | > 85 |  |
| 32.8 |  | 4.4 |  | Cc1c(C)c2c(c(C)c1O)CCC(C)(C(=O)O)O2 (stereo unspecified) [TROLOX] |  |  |  |

— ChEMBL document CHEMBL1159119, “Quiquelignan A-H, eight new lignoids from the rattan palm Calamus quiquesetinervius and their antiradical, anti-inflammatory and antiplatelet aggregation activities” (Bioorg Med Chem, 2010)
